Measured values from paper PMC8914349 (Molecular cancer therapeutics, 2020).
Like-named read-outs stand apart in the source and are kept apart here. Marks after values point to notes of the source that are not given here.

Columns and labels:
[1] = test system: canine MM cells (M1, M5, M2, M3, and Jones); assay: MTS viability assay, 72h, canine MM cell lines; format: cell-based; conditions: canine MM cells in vitro, single agent
[2] = test system: canine MM cell; conditions: cited from earlier work
[3] = Preliminary dose range study in mice with canine M1 or M5 MM xenografts; format: in vivo; conditions: daily 3.0 mg/Kg, oral
[4] = test system: M1 or M5 canine MM subcutaneous xenografts; conditions: oral 5.0 mg/Kg trametinib or 2.0 mg/Kg sapanisertib EOD for 3 weeks, single agents
[5] = test system: Ras/MAPK and PI3K/Akt/mTOR signal transduction targets; format: cell-based, canine; conditions: for target inhibition in vitro (western blot): trametinib 10 nM, sapanisertib 40 nM, 4 and 24h, M1, M5 and Jones
Method in brief: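 Cell lysates were immunoblotted for p-AKT, p-S6 and p-ERK (pathway activation) and for cyclin D1, cyclin B1, Bim, Bcl-xl, Mcl-1 and p-Bad.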

[6] = format: in vivo, mice; conditions: for Liver hepatocelluar vacuolation, numbers of animals / Renal tubules scattered isolated necrosis and regeneration, numbers of animals / Renal tubules zonal cortical degeneration/necrosis, numbers of animals / Spleen red and white pulp hypocellularity, numbers of animals / Spleen lymphocytolysis, numbers of animals / Spleen lymphoid and hematopoietic hyperplasia, numbers of animals / Bone marrow hypocellularity, numbers of animals: n = 5
Method in brief: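 Non-tumor-bearing female nu/nu nude mice (n=5 per group) were dosed by oral gavage in 0.5% HPMC/0.2% Tween for 21 days. […] Bone marrow, kidney, spleen, liver and other organs were fixed for histopathology. Animals per lesion were counted and graded minimal/moderate/severe. Blood was taken into EDTA for complete counts before removal.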

[7] = Single administration plasma pharmacokinetics in tumor-bearing mice; format: in vivo; conditions: mouse plasma
Method in brief: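 Plasma and tumor were taken from two mice per group per timepoint over 2–48 h. Validated LC-MS/MS was used; sapanisertib was read by MRM m/z 310.2→268.1, calibrated 1–1000 ng/mL. Noncompartmental analysis for destructive sampling gave Cmax, T1/2 and AUC to last timepoint, with AUC error by Bailer's method.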

[8] = test system: M1-derived metastatic subline; assay: Tail vein injection metastasis study; format: in vivo, mice; conditions: trametinib 5.0 mg/Kg daily, sapanisertib 2.0 mg/Kg three times a week, four-week treatment
[9] = test system: mTOR; conditions: ATP-competitive mTOR selective inhibitor; ref https://adisinsight.springer.com/drugs/800030541; https://drugs.ncats.io/substance/JGH0DF1U03#activemoieties; cited from earlier work
[10] = test system: p-ERK, p-AKT, p-S6 and p-4E-BP1 in M1 or M5 canine MM xenografts; assay: Drug target modulation in vivo in tumor xenografts; parameters: species or system mice; conditions: three consecutive days; for p-ERK level in tumors: sapanisertib 2.0 mg/Kg or trametinib 5.0 mg/Kg oral
Method in brief: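 Female nu/nu athymic nude mice, 6–8 weeks old, received 1×10⁶ M1 or M5 cells s.c. in the flank and were randomized at 75–150 mm³ (five per group). […] Tumor lysates went to western blot and fixed sections to H&E plus p-ERK/p-S6 IHC.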

[11] = test system: human cutaneous melanoma cells (WM3311, WM2032, WM853–2 and WM858); assay: MTS viability assay, 72h, human cutaneous melanoma cell lines; format: cell-based
[12] = patients receiving the clinically approved dose of 2 mg trametinib; cited from earlier work
[13] = sapanisertib 2mg/kg daily, no lesion
[14] = sapanisertib 2mg/kg daily, severity + minimal
[15] = sapanisertib 2mg/kg daily, severity ++ moderate
[16] = sapanisertib 2mg/kg daily, severity +++ severe
[17] = sapanisertib 2mg/kg every other day, no lesion
[18] = sapanisertib 2mg/kg every other day, severity + minimal

SMILES: Nc1ccc(-c2ccc3ncc4ccc(=O)n(-c5cccc(C(F)(F)F)c5)c4c3c2)cn1 [Torin 2]
- cytotoxicity / sensitivity of cells [1]: highly effective

SMILES: Cn1c(=O)n(-c2ccc(C(C)(C)C#N)cc2)c2c3cc(-c4cnc5ccccc5c4)ccc3ncc21 [dactolisib]
- cytotoxicity ([2]; canine MM cells): dose dependent cytotoxicity

SMILES: CC(C)n1nc(-c2ccc3oc(N)nc3c2)c2c(N)ncnc21 [sapanisertib]
- tolerability [3]: not well tolerated
- tolerability [4]: tolerated with some varying body weight fluctuation
- tumor growth [4]: inhibited compared to vehicle-treated controls initially, but progression became evident over time
- cyclin expression (western blot) ([5]; canine MM cells): effective in reducing cyclin B1
- phosphorylation of Bad ([5]; canine MM cells): inhibited phosphorylation of Bad
- reciprocal activation of ERK1/2 ([5]; some cell lines): apparent reciprocal activation of ERK1/2
- target inhibition in vitro (western blot) [5]: inhibited their respective Ras/MAPK and PI3K/Akt/mTOR signal transduction targets
- tolerability ([6]; 2.0 mg/Kg alone EOD): well tolerated
- white blood cell counts finding ([6]; sapanisertib 2.0 mg/Kg daily): lymphopenia
- Liver hepatocelluar vacuolation, numbers of animals [6, 13]: 2
- Renal tubules scattered isolated necrosis and regeneration, numbers of animals [6, 13]: 5
- Renal tubules zonal cortical degeneration/necrosis, numbers of animals [6, 13]: 1
- Spleen red and white pulp hypocellularity, numbers of animals [6, 13]: 1
- Liver hepatocelluar vacuolation, numbers of animals [6, 14]: 1
- Renal tubules zonal cortical degeneration/necrosis, numbers of animals [6, 14]: 1
- Spleen lymphocytolysis, numbers of animals [6, 14]: 5
- Spleen lymphoid and hematopoietic hyperplasia, numbers of animals [6, 14]: 2
- Spleen red and white pulp hypocellularity, numbers of animals [6, 14]: 2
- Bone marrow hypocellularity, numbers of animals [6, 15]: 3 ^†
- Liver hepatocelluar vacuolation, numbers of animals [6, 15]: 1
- Renal tubules zonal cortical degeneration/necrosis, numbers of animals [6, 15]: 3
- Spleen red and white pulp hypocellularity, numbers of animals [6, 15]: 2
- Bone marrow hypocellularity, numbers of animals [6, 16]: 2
- Liver hepatocelluar vacuolation, numbers of animals [6, 16]: 1
- Bone marrow hypocellularity, numbers of animals [6, 17]: 5
- Liver hepatocelluar vacuolation, numbers of animals [6, 17]: 5
- Renal tubules scattered isolated necrosis and regeneration, numbers of animals [6, 17]: 1
- Renal tubules zonal cortical degeneration/necrosis, numbers of animals [6, 17]: 5
- Spleen lymphocytolysis, numbers of animals [6, 17]: 2
- Spleen lymphoid and hematopoietic hyperplasia, numbers of animals [6, 17]: 2
- Spleen red and white pulp hypocellularity, numbers of animals [6, 17]: 5
- Renal tubules scattered isolated necrosis and regeneration, numbers of animals [6, 18]: 4
- Spleen lymphocytolysis, numbers of animals [6, 18]: 3
- Spleen lymphoid and hematopoietic hyperplasia, numbers of animals [6, 18]: 3
- T1/2 in the presence of trametinib compared to sapanisertib alone [7]: approximately 50%
- change in sapanisertib PK in the presence of trametinib [7]: no significant change
- intrathoracic metastatic tumor burden [8]: not as effective as trametinib in abating metastasis
- selectivity for PI3K [9]: > 100 fold
- p-ERK level in tumors [10]: increased p-ERK level
- p-AKT, p-S6 and p-4EBP-1 levels in tumors ([10]; sapanisertib 2.0 mg/Kg oral): reduced p-AKT as well as downstream effectors p-S6 and p-4EBP-1 levels
- IC50 ([11]; Homo sapiens, WM2032, 72 h): 10 to 100 nM

SMILES: CC(=O)Nc1cccc(-n2c(=O)n(C3CC3)c(=O)c3c(Nc4ccc(I)cc4F)n(C)c(=O)c(C)c32)c1 [trametinib]
- IC50 ([2]; read-out: IC50, inhibiting canine MM cell growth in vitro): ~10 nM
- tumor growth [4]: inhibited compared to vehicle-treated controls initially, but progression became evident over time
- Bcl-xl levels ([5]; canine MM cells): reduced Bcl-xl levels
- cyclin expression (western blot) ([5]; canine MM cells): reduced the expression of cyclins D1 and B1
- target inhibition in vitro (western blot) [5]: inhibited their respective Ras/MAPK and PI3K/Akt/mTOR signal transduction targets
- intrathoracic metastatic tumor burden [8]: significantly less metastatic tumor burdens in the thorax compared to control vehicle-treated mice
- p-ERK level in tumors [10]: less compared to vehicle-only treated mice
- AUC [12]: 248 ng·h/mL
- Cmax [12]: 8.03 ng/mL
- sensitivity of cells ([11]; human cutaneous melanoma cells, regardless of Ras and NF1 mutation status): sensitive
- cytotoxicity / sensitivity of cells [1]: sensitive
